According to ChEMBL document CHEMBL3525963, “Tissue distribution and elimination of [14C]apixaban in rats” (Drug Metab Dispos, 2011):

Tests used:
Set-up in all cases: dose 5 mg/kg, dosed compound name [14C]-apixaban, route oral
Details in all cases: in vivo
Harderian gland [1] = assay: Biodistribution in male Sprague-Dawley rat harderian gland at 5 mg/kg, po administered as single dose measured after 0.5 hrs; assay type: ADME, organism-based
Outline: (§1)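 [¹⁴C]Apixaban given by oral gavage at 5 mg/kg (100 μCi/kg) in 0.5% Tween 80 in Labrafil (1.0 mg/mL dosing solution) to rats fasted overnight through 4 h post-dose. One rat per time point; carcass frozen in hexane/dry ice. Quantitative whole-body autoradiography used 40 µm sagittal sections and a phosphor imaging plate calibrated with [¹⁴C]glucose standards (0.001–6.5 μCi/g). Read-out in µg eq apixaban/g; LLOQ 0.037 μg eq/g.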

Thymus [2] = assay: Biodistribution in male Sprague-Dawley rat thymus at 5 mg/kg, po administered as single dose measured after 72 hrs; assay type: ADME, organism-based
Outline: (§2)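 Fasted male SD rats (225-252 g) each received one oral gavage dose of [14C]apixaban, 5 mg/kg (100 μCi/kg), in 0.5% Tween 80/Labrafil vehicle. One rat was killed per time point, from 0.5 to 168 h. Frozen carcasses were cut into 40 µm sagittal whole-body sections and read by QWBA phosphor imaging against [14C]glucose calibrants. Results are in µg apixaban eq/g; BLQ <0.037 µg eq/g.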

Liver [3] = assay: Biodistribution in male Sprague-Dawley rat liver at 5 mg/kg, po administered as single dose measured after 8 hrs; assay type: ADME, organism-based
Outline: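 [14C]apixaban (1.0 mg/mL, 20 μCi/mL) in 0.5% Tween 80 in Labrafil, given by oral gavage at 100 μCi/kg to male rats (225-252 g) fasted overnight through 4 h post-dose. One rat per time point. Carcasses frozen in hexane/dry ice and cut into 40 µm sagittal sections. QWBA read on phosphor plates against [14C]glucose standards, reported as µg eq/g. LLOQ 0.037 µg eq/g.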

Blood [4] = assay: Biodistribution in male Sprague-Dawley rat blood at 5 mg/kg, po administered as single dose measured after 24 hrs; assay type: ADME, organism-based; outline: as §2
Rattus norvegicus [5] = assay: Biodistribution in female Sprague-Dawley rat bone marrow at 5 mg/kg, po administered as single dose measured after 24 hrs; assay type: ADME, organism-based
Outline: (§3)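 Quantitative whole-body autoradiography was run after a single 5 mg/kg (100 μCi/kg) oral gavage to fasted female or pregnant SD rats, one rat per time point. Carcasses were frozen in hexane/dry ice, and 40 µm sagittal sections were dried at −20°C for at least 48 h. Sections were exposed to a phosphor plate alongside [14C]glucose standards (0.001–6.5 µCi/g). Results are µg eq/g, with LLOQ 0.037 µg eq/g.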

Thymus [6] = assay: Biodistribution in female Sprague-Dawley rat thymus at 5 mg/kg, po administered as single dose measured after 8 hrs; assay type: ADME, organism-based; outline: as §3
Rattus norvegicus [7] = assay: Biodistribution in female Sprague-Dawley rat salivary gland at 5 mg/kg, po administered as single dose measured after 8 hrs; assay type: ADME, organism-based
Outline: (§4)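 [14C]apixaban (20 μCi/mL in dosing solution) in 0.5% Tween 80 in Labrafil given by oral gavage to fasted female rats, 206-213 g, at 100 μCi/kg. One rat per time point was euthanized and snap-frozen. Sagittal 40 µm whole-body sections were read by QWBA phosphor imaging against [14C]glucose standards. Results are in µg eq apixaban/g, with LLOQ 0.037 μg eq/g.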

Harderian gland [8] = assay: Biodistribution in female Sprague-Dawley rat harderian gland at 5 mg/kg, po administered as single dose measured after 8 hrs; assay type: ADME, organism-based; outline: as §1
Rattus norvegicus [9] = assay: Biodistribution in female Sprague-Dawley rat bone marrow at 5 mg/kg, po administered as single dose measured after 8 hrs; assay type: ADME, organism-based; outline: as §4
Rattus norvegicus [10] = assay: Biodistribution in female Sprague-Dawley rat pituitary gland at 5 mg/kg, po administered as single dose measured after 4 hrs; assay type: ADME, organism-based; outline: as §4
Blood [11] = assay: Biodistribution in female Sprague-Dawley rat blood at 5 mg/kg, po administered as single dose measured after 1 hr; assay type: ADME, organism-based; outline: as §1
Rattus norvegicus [12] = assay: Biodistribution in male Sprague-Dawley rat bone marrow at 5 mg/kg, po administered as single dose measured after 1 hr; assay type: ADME, organism-based
Outline: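 Fasted male rats, 225-252 g, received [14C]apixaban by single oral gavage at 100 μCi/kg in 0.5% Tween 80/Labrafil. One rat was killed per time point and the carcass frozen. Tissue radioactivity was quantified by QWBA (40 µm sagittal sections, phosphor plate, [14C]glucose calibration) as µg eq apixaban/g, with LLOQ 0.037 μg eq/g.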

Heart = assay: Biodistribution in male Sprague-Dawley rat heart at 5 mg/kg, po administered as single dose measured after 1 hr; assay type: ADME, organism-based; outline: as §1
Harderian gland [13] = assay: Biodistribution in male Sprague-Dawley rat harderian gland at 5 mg/kg, po administered as single dose measured after 4 hrs; assay type: ADME, organism-based; outline: as §1
Thymus [14] = assay: Biodistribution in male Sprague-Dawley rat thymus at 5 mg/kg, po administered as single dose measured after 4 hrs; assay type: ADME, organism-based
Thymus [15] = assay: Biodistribution in pregnant Sprague-Dawley rat thymus at 5 mg/kg, po administered as single dose measured after 8 hrs; assay type: ADME, organism-based
Adrenal gland [16] = assay: Biodistribution in pregnant Sprague-Dawley rat adrenal gland at 5 mg/kg, po administered as single dose measured after 24 hrs; assay type: ADME, organism-based
Outline: (§5)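 Fasted pregnant SD rats (n=6, 270-319 g) each received one oral gavage dose of [14C]apixaban, 5 mg/kg (100 μCi/kg), in 0.5% Tween 80/Labrafil. One rat was killed at each of 0.5, 1, 4, 8, 24 and 48 h. Carcasses were frozen in hexane/dry ice, cut into 40 µm sagittal sections, exposed to phosphor plates and quantified against [14C]glucose standards as µg eq/g. LLOQ was 0.037 µg eq/g.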

Liver [17] = assay: Biodistribution in pregnant Sprague-Dawley rat liver at 5 mg/kg, po administered as single dose measured after 24 hrs; assay type: ADME, organism-based
Rattus norvegicus [18] = assay: Biodistribution in fetal liver of pregnant Sprague-Dawley rat at 5 mg/kg, po administered as single dose measured after 24 hrs; assay type: ADME, organism-based; outline: as §5
Adrenal gland [19] = assay: Biodistribution in female Sprague-Dawley rat adrenal gland at 5 mg/kg, po administered as single dose measured after 0.5 hrs; assay type: ADME, organism-based; outline: as §1
Harderian gland [20] = assay: Biodistribution in female Sprague-Dawley rat harderian gland at 5 mg/kg, po administered as single dose measured after 72 hrs; assay type: ADME, organism-based; outline: as §3
Rattus norvegicus [21] = assay: Biodistribution in female Sprague-Dawley rat salivary gland at 5 mg/kg, po administered as single dose measured after 1 hr; assay type: ADME, organism-based; outline: as §4
Rattus norvegicus [22] = assay: Biodistribution in pregnant Sprague-Dawley rat salivary gland at 5 mg/kg, po administered as single dose measured after 0.5 hrs; assay type: ADME, organism-based
Rattus norvegicus [23] = assay: Biodistribution in pregnant Sprague-Dawley rat brown fat at 5 mg/kg, po administered as single dose measured after 1 hr; assay type: ADME, organism-based, Brown adipose tissue
Liver [24] = assay: Biodistribution in pregnant Sprague-Dawley rat liver at 5 mg/kg, po administered as single dose measured after 1 hr; assay type: ADME, organism-based; outline: as §5
Rattus norvegicus [25] = assay: Biodistribution in fetal brain of pregnant Sprague-Dawley rat at 5 mg/kg, po administered as single dose measured after 1 hr; assay type: ADME, organism-based
Outline: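 Pregnant SD rats received a single oral gavage of [14C]apixaban at 5 mg/kg (100 μCi/kg; 1.0 mg/mL, 20 μCi/mL in 0.5% Tween 80/Labrafil) after fasting, one dam per time point. Frozen carcasses were cut into 40 µm sagittal sections and read by phosphor-imaging QWBA against [14C]glucose standards. Fetal tissue radioactivity is reported as µg eq/g, with LLOQ 0.037 µg eq/g.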

For `COc1ccc(-n2nc(C(N)=O)c3c2C(=O)N(c2ccc(N4CCCC[14C]4=O)cc2)CC3)cc1`, which Radiolabel recovery (Harderian gland [1]) is on record?
Its Radiolabel recovery is 0.21 ugequiv/g.

And the Radiolabel recovery (Thymus [2])?
Its Radiolabel recovery is “Not detected assumed BLQ”.

And the Radiolabel recovery (Liver [3])?
The Radiolabel recovery was 0.39 ugequiv/g.

And the Radiolabel recovery (Blood [4])?
Its Radiolabel recovery is “Not sampled as not visualised in autoradiograph”.

And the Radiolabel recovery (Rattus norvegicus [5])?
The Radiolabel recovery was “Not detected assumed BLQ”.

And the Radiolabel recovery (Thymus [6])?
Its Radiolabel recovery is 0.09 ugequiv/g.

What about the Radiolabel recovery (Rattus norvegicus [7]) of the same compound?
Its Radiolabel recovery is 0.13 ugequiv/g.

And the Radiolabel recovery (Harderian gland [8])?
The Radiolabel recovery was 0.22 ugequiv/g.

What about the Radiolabel recovery (Rattus norvegicus [9]) of the same compound?
The Radiolabel recovery was 0.15 ugequiv/g.

And the Radiolabel recovery (Rattus norvegicus [10])?
Its Radiolabel recovery is 0.48 ugequiv/g.

What about the Radiolabel recovery (Blood [11]) of the same compound?
Its Radiolabel recovery is 0.88 ugequiv/g.

What about the Radiolabel recovery (Rattus norvegicus [12]) of the same compound?
The Radiolabel recovery was 0.57 ugequiv/g.

And the Radiolabel recovery (Heart)?
Its Radiolabel recovery is 0.7 ugequiv/g.

What about the Radiolabel recovery (Harderian gland [13]) of the same compound?
The Radiolabel recovery was 0.42 ugequiv/g.

What about the Radiolabel recovery (Thymus [14]) of the same compound?
The Radiolabel recovery was 0.23 ugequiv/g.

And the Radiolabel recovery (Thymus [15])?
The Radiolabel recovery was 0.05 ugequiv/g.

What about the Radiolabel recovery (Adrenal gland [16]) of the same compound?
Its Radiolabel recovery is “Not sampled as not visualised in autoradiograph”.

And the Radiolabel recovery (Liver [17])?
Its Radiolabel recovery is 0.12 ugequiv/g.

What about the Radiolabel recovery (Rattus norvegicus [18]) of the same compound?
The Radiolabel recovery was “Not sampled as not visualised in autoradiograph”.

What about the Radiolabel recovery (Adrenal gland [19]) of the same compound?
The Radiolabel recovery was 0.56 ugequiv/g.

What about the Radiolabel recovery (Harderian gland [20]) of the same compound?
The Radiolabel recovery was “Not detected assumed BLQ”.

And the Radiolabel recovery (Rattus norvegicus [21])?
The Radiolabel recovery was 0.55 ugequiv/g.

What about the Radiolabel recovery (Rattus norvegicus [22]) of the same compound?
The Radiolabel recovery was 0.73 ugequiv/g.

What about the Radiolabel recovery (Rattus norvegicus [23]) of the same compound?
The Radiolabel recovery was 0.95 ugequiv/g.

What about the Radiolabel recovery (Liver [24]) of the same compound?
Its Radiolabel recovery is 7.38 ugequiv/g.

And the Radiolabel recovery (Rattus norvegicus [25])?
Its Radiolabel recovery is 0.05 ugequiv/g.
